Laboratory results: ChEMBL document CHEMBL1154321, “Benzoxazole piperidines as selective and potent somatostatin receptor subtype 5 antagonists” (Bioorg Med Chem Lett, 2009)
Values after ≈ are worked out from the molar mass of the structure shown.

Columns and labels:
[1] = target: Somatostatin receptor type 4 (Homo sapiens, UniProt P31391); assay: Displacement of SST14 from human recombinant SST4 receptor
In short: (§1)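 Membranes prepared by sonication from cells expressing the SST receptor subtype, incubated with radiolabeled 11-Tyr SST-14 tracer and test compound at varying concentrations; non-labeled SST-14 defined non-specific binding. Incubation stopped by glass-fiber filtration, bound radioactivity counted; IC50 for half-maximal binding inhibition estimated and Ki derived.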

[2] = target: Somatostatin receptor type 3 (Homo sapiens, UniProt P32745); assay: Displacement of SST14 from human recombinant SST3 receptor; in short: as §1
Chain of Somatostatin receptor type 3 (P32745 whole entry): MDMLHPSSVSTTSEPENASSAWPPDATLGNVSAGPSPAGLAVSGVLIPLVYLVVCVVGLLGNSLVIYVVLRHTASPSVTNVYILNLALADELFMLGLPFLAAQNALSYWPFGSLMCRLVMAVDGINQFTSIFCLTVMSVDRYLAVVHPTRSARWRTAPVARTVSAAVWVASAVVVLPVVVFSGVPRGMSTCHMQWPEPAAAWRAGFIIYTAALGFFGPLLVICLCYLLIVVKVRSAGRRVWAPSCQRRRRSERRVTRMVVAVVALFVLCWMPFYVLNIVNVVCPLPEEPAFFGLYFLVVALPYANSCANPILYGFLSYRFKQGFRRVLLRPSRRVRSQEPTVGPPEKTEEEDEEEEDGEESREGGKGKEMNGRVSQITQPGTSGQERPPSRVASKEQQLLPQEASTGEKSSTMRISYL

[3] = target: Somatostatin receptor type 2 (Homo sapiens, UniProt P30874); assay: Displacement of SST14 from human recombinant SST2 receptor; in short: as §1
Chain of Somatostatin receptor type 2 (P30874 whole entry): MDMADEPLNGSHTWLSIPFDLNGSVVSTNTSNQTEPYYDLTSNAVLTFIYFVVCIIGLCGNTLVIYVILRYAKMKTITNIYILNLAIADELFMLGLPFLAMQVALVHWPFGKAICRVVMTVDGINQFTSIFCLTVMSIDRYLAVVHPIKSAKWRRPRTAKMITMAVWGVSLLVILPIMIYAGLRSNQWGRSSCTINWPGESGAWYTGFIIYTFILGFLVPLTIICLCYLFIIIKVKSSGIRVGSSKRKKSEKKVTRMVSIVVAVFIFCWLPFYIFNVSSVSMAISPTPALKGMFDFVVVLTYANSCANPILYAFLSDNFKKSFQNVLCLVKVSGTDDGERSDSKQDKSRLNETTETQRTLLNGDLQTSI

[4] = target: Somatostatin receptor type 5 (Homo sapiens, UniProt P35346); assay: Displacement of SST14 from human recombinant SST5 receptor expressed in CHO cells by radioligand binding assay; type: cell-based; in short: as §1
Chain of Somatostatin receptor type 5 (P35346 whole entry): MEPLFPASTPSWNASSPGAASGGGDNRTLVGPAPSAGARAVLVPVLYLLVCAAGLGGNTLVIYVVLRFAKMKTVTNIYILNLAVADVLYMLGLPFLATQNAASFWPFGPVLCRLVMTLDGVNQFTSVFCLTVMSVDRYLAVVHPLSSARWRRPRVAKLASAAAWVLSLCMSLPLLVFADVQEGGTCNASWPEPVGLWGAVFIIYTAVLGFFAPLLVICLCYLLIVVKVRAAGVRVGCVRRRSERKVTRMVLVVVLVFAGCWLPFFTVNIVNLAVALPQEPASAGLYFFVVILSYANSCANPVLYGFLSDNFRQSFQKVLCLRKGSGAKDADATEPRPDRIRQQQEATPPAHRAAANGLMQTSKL

[5] = Dissociation constant, pKa by spectrophotometry; type: physicochemical
Homo sapiens = species: Homo sapiens; assay: Selectivity ratio of Ki for human histamine H1 receptor to Ki for human SST5 receptor
[6] = Octanol-TAPSO partition coefficient, log D at pH 7.4 by spectrophotometry; type: physicochemical; conditions: octanol/TAPSO buffer
In short: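 Spectrophotometric log D in 1-octanol/50 mM TAPSO buffer, pH 7.4, containing 5% (v/v) DMSO.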

Histamine H1 receptor = Histamine H1 receptor (Homo sapiens, UniProt P35367); assay: Binding affinity to human histamine H1 receptor
Chain of Histamine H1 receptor (P35367 whole entry): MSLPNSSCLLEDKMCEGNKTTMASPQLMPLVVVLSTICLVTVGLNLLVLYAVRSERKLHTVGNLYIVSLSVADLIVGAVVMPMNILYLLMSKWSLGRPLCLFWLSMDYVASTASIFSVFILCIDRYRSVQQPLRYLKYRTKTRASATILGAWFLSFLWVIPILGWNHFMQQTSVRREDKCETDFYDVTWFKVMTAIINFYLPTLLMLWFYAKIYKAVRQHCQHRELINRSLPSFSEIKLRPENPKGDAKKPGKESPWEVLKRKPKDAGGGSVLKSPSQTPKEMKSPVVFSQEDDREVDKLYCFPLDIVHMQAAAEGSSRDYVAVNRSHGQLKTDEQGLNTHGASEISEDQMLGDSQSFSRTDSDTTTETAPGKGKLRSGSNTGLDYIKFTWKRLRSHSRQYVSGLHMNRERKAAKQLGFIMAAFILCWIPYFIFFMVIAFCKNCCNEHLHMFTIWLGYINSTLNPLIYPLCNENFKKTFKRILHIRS

[7] = Solubility in phosphate buffer at pH 6.5 by lyophilization solubility assay; type: physicochemical
In short: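 Lyophilized DMSO stock solutions redissolved in 50 mM phosphate buffer, pH 6.5; solubility read spectrophotometrically.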

[8] = sPermeability by PAMPA; type: ADME; conditions: read-out: permeability
In short: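 Parallel artificial membrane permeation; Pe categorized as low (<0.1), medium (0.1–1.0) or high (>1.0).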

[9] = Terminal half-life in Wistar rat administered as single dose; type: ADME, organism-based; conditions: in vivo, read-out: beta t1/2 (converted)
[10] = Clearance in Wistar rat administered as single dose; type: ADME, organism-based; conditions: in vivo
[11] = Oral bioavailability in Wistar rat administered as single dose; type: ADME, organism-based; conditions: in vivo
[12] = Volume of distribution at steady state in Wistar rat administered as single dose; type: ADME, organism-based; conditions: in vivo, read-out: Vdss

Chain of Somatostatin receptor type 4 (P31391 whole entry): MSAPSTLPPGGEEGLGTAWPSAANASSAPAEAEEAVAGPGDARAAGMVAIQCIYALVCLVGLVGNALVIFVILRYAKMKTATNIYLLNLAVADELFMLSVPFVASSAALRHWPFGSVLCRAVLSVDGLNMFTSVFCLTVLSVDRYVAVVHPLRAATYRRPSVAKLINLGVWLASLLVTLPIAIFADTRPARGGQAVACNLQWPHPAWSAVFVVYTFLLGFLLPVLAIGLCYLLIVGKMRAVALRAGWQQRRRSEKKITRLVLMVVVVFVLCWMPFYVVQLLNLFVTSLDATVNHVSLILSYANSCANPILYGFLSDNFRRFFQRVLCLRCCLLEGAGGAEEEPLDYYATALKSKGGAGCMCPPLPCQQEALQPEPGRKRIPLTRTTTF

Row | Structure (SMILES) | Ki [1] [µM] | Ki [2] [µM] | Ki [3] [µM] | Ki [4] [µM] | further results
1 | CCCOc1cc(CN2CCC(Nc3nc4ccccc4o3)CC2)ccc1OC | > 10 | > 10 | > 10 |  | 
2 | CC(C)Oc1cc(CN2CCC(Nc3nc4ccccc4o3)CC2)cc(OC(C)C)c1 | > 10 | > 10 | > 10 | 0.031 | 
3 | CCOc1cc(CN2CCC(Nc3nc4ccccc4o3)CC2)c(F)c(OCC)c1 | > 10 | > 10 | > 10 | > 1 | 
4 | CCOc1cc(CN2CCC(C(=O)Nc3nc4ccccc4s3)CC2)ccc1OC | > 10 | > 10 | > 10 | > 1 | 
5 | CCNc1cc(CN2CCC(Nc3nc4ccccc4o3)CC2)ccc1OC | > 10 | > 10 | > 10 | 0.371 | 
6 | CCOc1cc(CN2CCC(Nc3nc4ccccc4o3)CC2)ccc1C(F)(F)F | > 10 | > 10 | > 10 | 0.524 | 
7 | CCOc1cc(CN2CCC(Nc3nc4ccccc4o3)CC2)cnc1OC | > 10 | > 10 | > 10 | > 1 | 
8 | COc1ccc(CN2CCC(Nc3nc4ccccc4o3)CC2)cc1OC1CCCC1 | > 10 | > 10 | > 10 |  | 
9 | CCOc1cc(CN2CCC(Nc3nc4ccccc4o3)CC2)cc(OCC)c1N | > 10 | > 10 | > 10 | 0.033 | 
10 | COc1ccc(CN2CCC(Nc3nc4ccccc4o3)CC2)cc1OCCF | > 10 | > 10 | > 10 | 0.487 | 
11 | CCOC(=O)c1c(OCC)cc(CN2CCC(Nc3nc4ccccc4o3)CC2)cc1OCC | > 10 | > 10 | > 10 | 0.156 | 
12 | COc1ccc(CN2CCC(Nc3nc4ccccc4o3)CC2)cc1OCC(C)C | > 10 | > 10 | > 10 |  | 
13 | COc1ccc(CN2CCC(Nc3nc4ccccc4o3)CC2)cc1OC | > 10 | > 10 | > 10 | 0.472 | 
14 | CCOc1cc(CN2CCC(Nc3nc4ccccc4o3)CC2)ccc1F | > 10 | > 10 | > 10 |  | pKa [5]: 7.79; Ratio Ki (Homo sapiens): 4.3; logD [6]: 3.63; Ki (Histamine H1 receptor): 0.826 µM; solubility [7]: > 452 µg/mL; Papp [8]: 4.33 ×10⁻⁶ cm/s
15 | CCOc1cc(NC2CCC(Nc3nc4ccccc4s3)CC2)ccc1OC (configuration not stated) | > 10 | > 10 | > 10 | > 1 | 
16 | CCOc1cc(CN2CCC(Nc3nc4cc(NS(=O)(=O)c5ccccc5)ccc4o3)CC2)ccc1OC | > 10 | > 10 | > 10 | 0.205 | pKa [5]: 7.72; Ratio Ki (Homo sapiens): 1; logD [6]: 1.93; Ki (Histamine H1 receptor): 0.199 µM; solubility [7]: 145 µg/mL (≈ 270 µM); Papp [8]: 2.2 ×10⁻⁶ cm/s
17 | CCOc1cc(CN2CCC(Nc3nc4cc(NS(=O)(=O)c5cn(C)cn5)ccc4o3)CC2)ccc1OC | > 10 | > 10 | > 10 | 0.175 | half-life [9]: 1.5 h; pKa [5]: 7.91; logD [6]: 1.48; clearance [10]: 41 mL/min/kg; bioavailability [11]: 2%; solubility [7]: > 720 µg/mL; Vd [12]: 2.2 L/kg; Papp [8]: 0.49 ×10⁻⁶ cm/s
18 | CCOc1cc(CN2CCC(Nc3nc4ccccc4o3)CC2)cc(OCC)c1F | > 10 | > 10 | > 10 | 0.178 | 
19 | CCOc1cc(CN2CCC(Nc3nc4cc(Cl)c(S(N)(=O)=O)cc4o3)CC2)cc(OCC)c1F | > 10 | > 10 | > 10 | 0.252 | pKa [5]: 7.61; logD [6]: 2.78; solubility [7]: 32 µg/mL (≈ 60.7 µM); Papp [8]: 2.45 ×10⁻⁶ cm/s
20 | CCOc1cc(N2CCN(C(=O)Nc3nc4ccccc4s3)CC2)ccc1OC | > 10 | > 10 | > 10 | > 1 | 
21 | CCOc1cc(CN2CCC(Nc3nc4cc(NC(C)=O)ccc4o3)CC2)ccc1OC | > 10 | > 10 | > 10 | 0.357 | 
22 | CCOc1cc(NCc2cccc(Nc3nc4ccccc4s3)c2)ccc1OC | > 10 | > 10 | > 10 | > 1 | 
23 | CCOc1cc(CN2CCC(Nc3nc4cc(S(=O)(=O)N(C)C)ccc4o3)CC2)ccc1OC | > 10 | > 10 | > 10 | 0.226 | 
